From ChEMBL document CHEMBL3351540, “Novel antiproliferative chimeric compounds with marked histone deacetylase inhibitory activity” (ACS Med Chem Lett, 2014)
Calls of active or inactive are those of the source. The calls are words filed in the database; no cut-off is given here.

What was measured:
[1] = tested on: K562; assay: Antiproliferative activity against human K562 cells assessed as growth inhibition after 48 hrs by trypan blue dye exclusion method; format: functional, cell-based; details: K562, 48 h
[2] = tested on: K562; assay: Induction of apoptosis in human K562 cells using annexin-V/PI staining by flow cytometry; format: functional, cell-based
In short: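 K562 cells treated for 48 h; apoptosis scored by annexin V test. AC50 is the concentration inducing apoptosis in 50% of cells. Triplicate points, SD error bars.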

[3] = tested on: MCF7; assay: Cell cycle arrest in human MCF7 cells assessed as block at G2-M phase at 5 uM after 24 to 96 hrs using propidium iodide staining by FACScan flow cytometry; format: functional, cell-based
[4] = Cell cycle arrest in human U937 cells assessed as block at G1 phase at 5 uM after 24 to 96 hrs using propidium iodide staining by FACScan flow cytometry; format: functional, cell-based; details: U-937
[5] = tested on: U-937; assay: Induction of apoptosis in human U937 cells using annexin-V/PI staining after 48 hrs by flow cytometry relative to SAHA; format: functional
In short: (§1)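 U937 cells treated with 5 μM compound for 48 h, with SAHA at 5 μM as positive control. Apoptosis and necrosis measured by annexin V/PI double staining and flow cytometry. Triplicate points, SD error bars.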

[6] = molecular target: Histone deacetylase 1 (Homo sapiens, UniProt Q13547); assay: Inhibition of human recombinant HDAC1 using modified Boc-Lys(Ac)-AMC MAL as substrate after 1 hr by fluorescent activity assay
Histone deacetylase 1, sequence (Q13547 whole entry): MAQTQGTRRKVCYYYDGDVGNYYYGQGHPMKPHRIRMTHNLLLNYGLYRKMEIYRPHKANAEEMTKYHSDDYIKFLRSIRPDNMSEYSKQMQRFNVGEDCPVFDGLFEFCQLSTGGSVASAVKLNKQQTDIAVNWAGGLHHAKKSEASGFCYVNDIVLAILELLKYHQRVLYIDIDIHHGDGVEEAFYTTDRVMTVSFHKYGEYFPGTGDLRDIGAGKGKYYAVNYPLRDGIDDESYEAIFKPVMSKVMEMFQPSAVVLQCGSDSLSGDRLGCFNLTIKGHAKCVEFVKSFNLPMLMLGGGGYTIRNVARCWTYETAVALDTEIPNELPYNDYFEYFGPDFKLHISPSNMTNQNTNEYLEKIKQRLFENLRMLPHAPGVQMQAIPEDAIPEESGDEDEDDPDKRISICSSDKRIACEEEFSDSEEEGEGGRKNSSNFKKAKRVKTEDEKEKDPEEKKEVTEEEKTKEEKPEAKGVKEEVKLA

[7] = molecular target: Histone deacetylase 4 (Homo sapiens, UniProt P56524); assay: Inhibition of human recombinant HDAC4 using (S)-[5-Acetylamino-1-(2-oxo-4-trifluorometyl-2Hchromen-7-ylcarbamoyl)pentl]carbami acid tert-Butyl Ester as substrate after 1 hr by fluorescent activity assay
Histone deacetylase 4, sequence (P56524 whole entry): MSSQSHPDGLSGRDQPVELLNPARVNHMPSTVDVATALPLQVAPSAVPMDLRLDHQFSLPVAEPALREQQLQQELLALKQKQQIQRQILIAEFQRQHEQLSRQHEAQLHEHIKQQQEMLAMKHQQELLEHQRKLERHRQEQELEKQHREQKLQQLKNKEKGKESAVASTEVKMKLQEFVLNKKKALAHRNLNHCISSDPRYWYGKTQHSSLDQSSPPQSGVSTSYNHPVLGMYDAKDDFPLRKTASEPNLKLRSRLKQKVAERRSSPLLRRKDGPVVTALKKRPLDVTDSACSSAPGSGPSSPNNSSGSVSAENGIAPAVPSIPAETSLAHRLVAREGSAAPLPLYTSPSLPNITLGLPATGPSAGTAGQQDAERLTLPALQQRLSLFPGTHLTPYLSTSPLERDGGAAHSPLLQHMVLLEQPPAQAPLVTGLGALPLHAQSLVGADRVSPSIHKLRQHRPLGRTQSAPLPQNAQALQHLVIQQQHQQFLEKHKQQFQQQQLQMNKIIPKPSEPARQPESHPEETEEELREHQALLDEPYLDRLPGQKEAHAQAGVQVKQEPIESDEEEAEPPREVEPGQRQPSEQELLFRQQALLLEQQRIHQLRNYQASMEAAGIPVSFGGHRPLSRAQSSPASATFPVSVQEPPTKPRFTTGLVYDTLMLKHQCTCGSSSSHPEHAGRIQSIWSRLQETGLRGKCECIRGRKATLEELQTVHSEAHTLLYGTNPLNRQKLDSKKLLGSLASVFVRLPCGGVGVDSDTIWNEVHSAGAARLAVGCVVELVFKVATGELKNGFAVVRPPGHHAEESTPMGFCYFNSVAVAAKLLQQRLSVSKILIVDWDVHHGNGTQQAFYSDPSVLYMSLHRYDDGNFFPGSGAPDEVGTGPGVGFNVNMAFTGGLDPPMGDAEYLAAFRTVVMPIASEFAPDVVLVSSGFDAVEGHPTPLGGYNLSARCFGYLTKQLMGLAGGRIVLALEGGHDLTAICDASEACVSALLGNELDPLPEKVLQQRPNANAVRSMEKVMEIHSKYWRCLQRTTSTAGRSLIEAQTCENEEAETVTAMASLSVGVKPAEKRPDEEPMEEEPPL

[8] = molecular target: T1, Protein deacetylase HDAC6 (Homo sapiens, UniProt Q9UBN7); assay: Inhibition of human recombinant HDAC6 using Z-MAL as substrate after 1 hr by fluorescent activity assay
T1 sequence (Q9UBN7 whole entry): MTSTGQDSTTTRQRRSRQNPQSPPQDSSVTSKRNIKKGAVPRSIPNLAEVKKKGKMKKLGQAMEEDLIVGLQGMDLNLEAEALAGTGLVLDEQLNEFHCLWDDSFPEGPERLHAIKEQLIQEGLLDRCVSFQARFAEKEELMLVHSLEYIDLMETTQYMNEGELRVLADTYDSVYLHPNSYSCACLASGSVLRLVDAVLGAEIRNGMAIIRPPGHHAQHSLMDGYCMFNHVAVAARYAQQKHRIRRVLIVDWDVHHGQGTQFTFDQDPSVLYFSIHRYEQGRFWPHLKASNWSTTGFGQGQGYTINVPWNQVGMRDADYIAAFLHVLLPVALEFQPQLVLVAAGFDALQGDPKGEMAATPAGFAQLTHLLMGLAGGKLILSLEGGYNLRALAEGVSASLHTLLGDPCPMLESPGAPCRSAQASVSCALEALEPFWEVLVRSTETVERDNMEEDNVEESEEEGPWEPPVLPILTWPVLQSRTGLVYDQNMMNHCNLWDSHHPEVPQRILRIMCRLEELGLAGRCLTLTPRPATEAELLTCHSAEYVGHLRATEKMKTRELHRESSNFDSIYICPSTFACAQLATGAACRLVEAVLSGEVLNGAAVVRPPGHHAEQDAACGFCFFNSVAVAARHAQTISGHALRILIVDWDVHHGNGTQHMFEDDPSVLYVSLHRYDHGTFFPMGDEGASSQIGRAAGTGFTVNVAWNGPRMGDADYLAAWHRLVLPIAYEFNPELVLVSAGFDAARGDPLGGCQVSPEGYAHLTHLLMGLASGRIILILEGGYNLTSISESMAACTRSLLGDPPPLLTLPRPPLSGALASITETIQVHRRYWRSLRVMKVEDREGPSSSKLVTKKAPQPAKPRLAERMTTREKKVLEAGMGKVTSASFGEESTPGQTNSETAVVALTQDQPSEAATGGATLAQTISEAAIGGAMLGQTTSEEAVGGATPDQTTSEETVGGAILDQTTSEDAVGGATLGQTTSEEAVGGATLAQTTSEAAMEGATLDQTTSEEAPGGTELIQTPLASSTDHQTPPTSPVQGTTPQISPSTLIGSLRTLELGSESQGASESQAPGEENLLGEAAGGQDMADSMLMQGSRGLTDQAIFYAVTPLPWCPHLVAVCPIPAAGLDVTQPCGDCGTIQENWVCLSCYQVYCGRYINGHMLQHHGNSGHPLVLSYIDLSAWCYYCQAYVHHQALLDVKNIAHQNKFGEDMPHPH

[9] = tested on: MCF7; assay: Antiproliferative activity against human MCF7 cells at 5 uM after 10 hrs by real-time mode analysis; format: functional, cell-based
In short: (§2)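 Real-time proliferation of MCF-7 cells treated with 5 μM compound, recorded as cell index versus time over 36 h. Doubling time was calculated over the 10−18 h interval.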

[10] = tested on: MCF7; assay: Antiproliferative activity against human MCF7 cells assessed as reduction in doubling time at 5 uM after 10 to 18 hrs by real-time mode analysis; format: functional, cell-based; in short: as §2
[11] = tested on: MCF7; assay: Antimigratory activity against human MCF7 cells assessed as reduction in slope values at 5 uM up to 24 hrs by real-time mode analysis; format: functional; parameters: scale not given: the % may be the effect or the level left
In short: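 MCF-7 cells exposed to 5 μM compound and tracked in real time as cell index versus time over 27 h. Migration was expressed as the slope of the cell index within 24 h.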

[12] = tested on: K562; assay: Ratio of SAHA AC50 to compound AC50 for human K562 cells using annexin-V/PI staining by flow cytometry; format: functional
[13] = tested on: MCF7; assay: Cell cycle arrest in human MCF7 cells assessed as block at G2 phase at 5 uM after 24 to 96 hrs using propidium iodide staining by FACScan flow cytometry
[14] = Cell cycle arrest in human U937 cells assessed as block at G1 phase at 5 uM after 24 to 96 hrs using propidium iodide staining by FACScan flow cytometry; details: U-937
[15] = tested on: K562; assay: Cell cycle arrest in human K562 cells assessed as block at G1 phase at 40 uM after 24 hrs using propidium iodide staining by FACScan flow cytometry; format: functional, cell-based
[16] = tested on: K562; assay: Cell cycle arrest in human K562 cells assessed as block at G2-M phase at 40 uM after 24 hrs using propidium iodide staining by FACScan flow cytometry; format: functional, cell-based
[17] = tested on: U-937; assay: Induction of apoptosis in human U937 cells using annexin-V/PI staining after 48 hrs by flow cytometry; format: functional, cell-based; in short: as §1

| IC50 [1] [µM] | IC50 [6] [µM] | SMILES | AC50 [2] [µM] | Activity [15] | Activity [16] | further results |
| --- | --- | --- | --- | --- | --- | --- |
| 0.7 | 0.8 | COc1cc(/C=C/c2ccc(OC)c(NC(=O)CCCCCCC(=O)NO)c2)cc(OC)c1 | 5 |  |  | Activity [3]: Active; Activity [4]: Active; fold change (FC) [5]: 2; IC50 [7]: 9.8 µM; IC50 [8]: 1.3 µM; Activity [9]: Active; Activity [10]: Active; Activity [11]: 25%; Ratio [12]: 2; Activity [13]: Active; Activity [14]: Active |
|  |  | Oc1ccc(-c2ccc(-c3cc(O)cc(O)c3)cc2)cc1 | > 50 |  |  |  |
|  |  | O=C(CCCCCCC(=O)Nc1ccccc1)NO [VORINOSTAT] | 10 | Active | Active | Activity [3]: Active; Activity [4]: Active; Activity [17]: Active; Activity [10]: Active; Activity [13]: Active; Activity [14]: Active |
| 20 | 8.9 | O=C(NO)c1ccc(-c2ccc(-c3cc(O)cc(O)c3)cc2)cc1 | > 50 |  |  |  |
| 2.5 | 15.7 | O=C(CCCCCCNC(=O)c1ccc(-c2ccc(-c3cc(O)cc(O)c3)cc2)cc1)NO | 16 |  |  |  |
| 7.5 | 2.1 | COc1cc(/C=C\c2ccc(OC)c(NC(=O)CCCCCCC(=O)NO)c2)cc(OC)c1 | 40 | Active | Active | IC50 [7]: 7.6 µM; IC50 [8]: 1.6 µM |
| 6 | 0.9 | O=C(CCCCCNC(=O)c1ccc(-c2ccc(-c3cc(O)cc(O)c3)cc2)cc1)NO | 38 |  |  |  |

| SMILES | IC50 [1] [µM] | IC50 [6] [µM] | AC50 [2] [µM] | Activity [15] | Activity [16] | further results |
| --- | --- | --- | --- | --- | --- | --- |
| COc1cc(/C=C\c2ccc(OC)c(N)c2)cc(OC)c1 | 0.025 |  | 0.25 |  |  |  |
| COc1cc(/C=C/c2ccc(OC)c(N)c2)cc(OC)c1 | 2.5 |  | 20 | Active | Active |  |
